Measured values as given in ChEMBL document CHEMBL1157264, “Hispidin derivatives from the mushroom Inonotus xeranticus and their antioxidant activity” (J Nat Prod, 2006).
Activity calls are given as the source filed them. The calls are words filed in the database; no cut-off is given here.

What was measured:
Format in all cases: functional
[1] = Antioxidant activity assessed as superoxide radical anion scavenging activity after 30 mins by microplate reader
How it was run: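 Xanthine/xanthine oxidase system: 50 mM potassium phosphate pH 7.8, 1 mM EDTA, 0.04 mM NBT, 0.18 mM xanthine, 250 mU/mL xanthine oxidase plus sample, 30 min at 37 °C in the dark. NBT-formazan read at 560 nm, background from a no-enzyme control subtracted. IC50 derived; BHA reference.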

[2] = Antioxidant activity assessed as ABTS radical scavenging activity after 12 hrs by ELISA; conditions: in the assay text read “after 6 mins” for “after 12 hrs”
How it was run: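 ABTS dissolved in water at 7 mM, reacted with 2.45 mM potassium persulfate (final) and left 12 h in the dark at room temperature to form ABTS•+. Radical solution (A734 0.700) added to samples in EtOH, absorbance read after mixing for up to 6 min. IC50 derived; vitamin E reference.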

[3] = system: Radical scavenging activity; assay: Antioxidant activity assessed as DPPH radical scavenging activity for 20 mins by ELISA
How it was run: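 Samples in DMSO added to 150 µM DPPH in ethanol, vortexed, incubated 20 min at room temperature, absorbance read at 517 nm. Activity taken from the absorbance difference versus DMSO control; vitamin E and caffeic acid references.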

Row | Compound | IC50 [1] [µM] | IC50 [2] [µM] | Activity [3]
1 | COc1ccc(O)c(C(C)(C)C)c1.COc1ccc(O)cc1C(C)(C)C [BUTYLATED HYDROXYANISOLE] | 10 |  | 
2 | COC1(CC(C)=O)Oc2cc(/C=C/c3ccc(O)c(O)c3)oc(=O)c2/C1=C/c1ccc(O)c(O)c1 (stereo not given) [PHELLIGRIDIN F] | 40 | 11.4 | inactive
3 | COC1(C)Oc2cc(/C=C/c3ccc(O)c(O)c3)oc(=O)c2/C1=C/c1ccc(O)c(O)c1 (stereo not given) [INOSCAVIN B] | 95 |  | inactive
4 | COc1cc(/C=C/c2cc3c(c(=O)o2)C2(OC(C)=CC2=O)C(c2ccc(O)c(O)c2)O3)ccc1O (stereo not given) [METHYLINOSCAVIN A] | 20 | 10.7 | inactive
5 | COc1cc(/C=C/c2cc3c(c(=O)o2)/C(=C/c2ccc(O)c(O)c2)C(C)(OC)O3)ccc1O (stereo not given) [METHYLINOSCAVIN B] | 38 | 13.1 | inactive
6 | CC1=CC(=O)C2(O1)c1c(cc(/C=C/c3ccc(O)c(O)c3)oc1=O)OC2c1ccc(O)c(O)c1 (stereo not given) [INOSCAVIN A] | 78 |  | inactive
7 | VITAMIN E |  | 6 | 
